Measurements of several laboratories.
In brackets after ≈: the same amount, converted by molar mass.

Compound	target or system	assay	system	setting	endpoint	value
CCC(CC)COC(=O)[C@H](C)N[P@](=O)(OC[C@H]1O[C@@](C#N)(c2ccc3c(N)ncnn23)[C@H](O)[C@@H]1O)Oc1ccccc1	Human coronavirus 229E	viral replication	Calu-3	–	IC50	110 nM
CC[C@H](C)C[C@H](C)CCCCCCCCC(=O)N[C@H]1C[C@@H](O)[C@@H](NCCN)NC(=O)[C@@H]2[C@@H](O)CCN2C(=O)[C@H]([C@H](O)CCN)NC(=O)[C@H]([C@H](O)[C@@H](O)c2ccc(O)cc2)NC(=O)[C@@H]2C[C@@H](O)CN2C(=O)[C@H]([C@@H](C)O)NC1=O	Aspergillus fumigatus	microbial growth, broth dilution	MF5668	–	MIC50	0.016 µg/mL (≈ 0.0146 µM)
CC1(C)C=Cc2cc(/C=C/C(=O)Nc3ccccc3)ccc2O1	rat Primary cortical neuron	cell growth or viability, MTT	–	1 µM, 12 h	viability	73%
Cc1cccc(CSc2nccc(OCCOc3cc(=O)oc4ccccc34)n2)c1	Human coronavirus 229E	cytopathic effect	A549	25 µM	inhibition	58.1%
COc1ccc(N2CCN(C(=O)/C=C/c3ccc4c(c3)C=CC(C)(C)O4)CC2)cc1	rat Primary cortical neuron	cell growth or viability, MTT	–	1 µM, 12 h	viability	75%
CCCCCC/C=C\CCCCCCCCCC(=O)CP(=O)(O)O	Enterococcus faecalis	microbial growth	ATCC33186	–	MIC	12.5 µg/mL (≈ 34.7 µM)
COc1cccc(NC(=O)/C=C/c2ccc3c(c2)C=CC(C)(C)O3)c1	rat Primary cortical neuron	cell growth or viability, MTT	–	1 µM, 12 h	viability	87%
O=C(Cc1ccc2ccccc2c1)N[C@@H](Cc1ccccc1)C(=O)N[C@H](Cc1ccccc1)C(=O)N[C@@H](Cc1ccc(OP(=O)(O)O)cc1)C(=O)O	HeLa	cell growth or viability, MTT	–	48 h	IC50	> 500000 nM
O=C(CCCCC1CCCCC1)NP(=O)(O)O	Enterococcus faecalis	microbial growth	ATCC33186	–	MIC	> 200 µg/mL
O=c1cc(OCCCOc2ccnc(SCc3ccc(F)cc3)n2)c2cc(F)ccc2o1	Human coronavirus 229E	cytopathic effect	A549	25 µM	inhibition	65.8%
CCCCCCCC(=O)NP(=O)(O)O	Enterococcus faecalis	microbial growth	ATCC33186	–	MIC	> 200 µg/mL
Nc1ncnc2c([C@@H]3N[C@H](CO)[C@@H](O)[C@H]3O)c[nH]c12	Japanese encephalitis virus	viral replication, inhibitor	Vero 76	9.5 µM	inhibition	9.8%
O=C(CCCCCCCCCCOc1ccccc1)CP(=O)(O)O	Enterococcus faecalis	microbial growth	ATCC33186	–	MIC	50 µg/mL (≈ 140 µM)
CCOC(=O)C1=C[C@@H](OC(CC)CC)[C@H](NC(C)=O)[C@@H](N)C1	Human coronavirus 229E	cytopathic effect	A549	50 µM	inhibition	72.8%
COc1c(C)c2c(c(O)c1C/C=C(\C)CCC(=O)O)C(=O)OC2	Human coronavirus 229E	viral replication	Calu-3	–	IC50	2110 nM
O=C(CCCCC1CCCCC1)CP(=O)(O)O	Enterococcus faecalis	microbial growth	ATCC33186	–	MIC	> 200 µg/mL
NC(=O)c1ncn([C@@H]2O[C@H](CO)[C@@H](O)[C@H]2O)n1	Human coronavirus 229E	viral replication	Huh7.5	–	IC50	25100 nM
